Drawing on PubChem BioAssay, this text covers GFP response vs DMSO, GFP response relative to DMSO and GFP response, % of DMSO for nine compounds.

Assay [1] in a line: hit retest on RPL19A-GFP reporter strain – cell-based, S. cerevisiae, flow cytometry, cherry picks, mother/daughter gates, confirmation (AID 2270;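 active = GFP response below 50% of the DMSO control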). The note with it: 3 h, at 10 µM, stronger effect = lower value, 100 = same GFP as DMSO wells.
Assay [2] can be described thus: yeast TOR pathway reporter LAP4-GFP change – cell-based, cherry picks, flow cytometry, mother/daughter gates, confirmation (AID 2271;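 active = GFP response above 150% of the DMSO control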;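 note: ratio of sample to DMSO plate mean so 100% equals DMSO level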). Particulars: S. cerevisiae LAP4-GFP strain, 3 h, at 10 µM, stronger effect = higher value, 100 means same as DMSO control. The method, boiled down:
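material = Alexa 633-stained baker's yeast GFP-fusion strain | amount = 0.2 OD600 cells | schedule = 30 °C, 3 h compound incubation, rotating | signal = GFP by flow cytometry | measure = per-gate (all, mother, daughter) GFP response vs DMSO | controls = positive rapamycin (400 ng/mL), negative DMSO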
Background: A flow cytometer gives signals particle by particle.

Assay [3] in a line: TOR pathway reporter MEP2-GFP, retest of hits – S. cerevisiae, flow cytometry GFP, cherry picks, confirmation (AID 2272;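 active = GFP response above 150% of the DMSO control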;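 note: ratio of well signal to plate DMSO mean so 100% equals DMSO level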). The note with it: S. cerevisiae MEP2-GFP strain, 3 h, at 10 µM, stronger effect = higher value.
Assay [4] can be described thus: yeast AGP1-GFP fluorescence change, single-dose – cell-based, flow cytometry, S. cerevisiae, cherry picks, confirmation (AID 2273).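 Note: median GFP channel fluorescence over the whole cell population gate.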 Particulars: S. cerevisiae AGP1-GFP strain, 3 h, at 10 µM.
Assay [5] in a line: TOR pathway CIT2 reporter hit retest – S. cerevisiae, GFP fusion, cherry picks, mother/daughter gates, confirmation (AID 2274). Particulars: S. cerevisiae CIT2-GFP strain, flow cytometry, 3 h, at 10 µM, stronger effect = higher value.
Where [6] appears, read: measured here: daughter cell gate.
Setting [7] is: measured here: mother cell gate.
Setting [8] is: measured here: daughter cell gate response.
Setting [9] is: measured here: mother cell gate response.

Active and inactive are the calls of the source.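 Rule for the calls, unless noted: active = GFP response above 150% of the DMSO level; inconclusive = fewer than 70 events counted for a yeast strain; inactive = the rest.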

On to `Nc1ccc(C(=O)N/N=C/c2ccccc2)cc1`, for which the GFP response vs DMSO in assay [1] was 105% (inactive); in assay [1] (setting [6]), 102%; in assay [1] (setting [7]), 106%; in assay [3], 101% (inactive). For the same compound, the GFP response relative to DMSO in assay [2] is 102% (inactive); in assay [2] (setting [8]), 99.1%; in assay [2] (setting [9]), 102%. Also, the GFP response, % of DMSO was 108% (inactive) in assay [4], 100% (inactive) in assay [5], 101% in assay [5] (setting [6]) and 99.3% in assay [5] (setting [7]).
In the case of `O=C(O)COc1c(-c2ccc(Cl)cc2)oc2ccccc2c1=O`, the GFP response vs DMSO in assay [1] is 97% (inactive); in assay [1] (setting [6]) it was 95.4%; in assay [1] (setting [7]) it was 97.9%; in assay [3], 102% (inactive). Further, the GFP response relative to DMSO in assay [2] is 99.2% (inactive); in assay [2] (setting [8]), 99.2%; in assay [2] (setting [9]), 99.3%. The GFP response, % of DMSO was 96% (inactive) in assay [4], 96.9% (inactive) in assay [5], 97.2% in assay [5] (setting [6]) and 96.1% in assay [5] (setting [7]).
For the compound `CCCCOc1c(Br)cc(/C=C2\N=C(C)OC2=O)cc1OCC`, the GFP response vs DMSO was 97.8% (inactive) in assay [1], 98.4% in assay [1] (setting [6]), 97.7% in assay [1] (setting [7]) and 100% (inactive) in assay [3]. In addition, the GFP response relative to DMSO in assay [2] is 106% (inactive); in assay [2] (setting [8]), 102%; in assay [2] (setting [9]), 106%. In addition, the GFP response, % of DMSO in assay [4] is 101% (inactive); in assay [5], 98.3% (inactive); in assay [5] (setting [6]) it was 99.1%; in assay [5] (setting [7]) it was 98.5%.
In the case of `CCOc1ccccc1C1N=C(c2ccc(OC)cc2)CC(c2ccccc2O)N1` (centres undefined), the GFP response vs DMSO in assay [1] is 102% (inactive); in assay [1] (setting [6]) it was 103%; in assay [1] (setting [7]), 100%; in assay [3] it was 105% (inactive). Besides, the GFP response relative to DMSO was 106% (inactive) in assay [2], 99.7% in assay [2] (setting [8]) and 109% in assay [2] (setting [9]). The GFP response, % of DMSO in assay [4] was 102% (inactive); in assay [5] it was 110% (inactive); in assay [5] (setting [6]) it was 108%; in assay [5] (setting [7]) it was 109%.
With `O=c1[nH]n(Cc2ccccc2)c2ccccc12`, the GFP response vs DMSO in assay [1] is 97.6% (inactive); in assay [1] (setting [6]), 97.8%; in assay [1] (setting [7]), 97.8%; in assay [3], 102% (inactive). Further, the values for the GFP response relative to DMSO in assay [2], in assay [2] (setting [8]) and in assay [2] (setting [9]) were 103% (inactive), 102% and 103%, respectively. Besides, the GFP response, % of DMSO in assay [4] is 98.7% (inactive); in assay [5] it was 96.4% (inactive); in assay [5] (setting [6]), 96.4%; in assay [5] (setting [7]), 94.5%.
Take `Cc1ccc(C(=O)NNC(=S)NC(=O)COc2ccccc2)cc1`: the GFP response vs DMSO in assay [1] was 122% (inactive); in assay [1] (setting [6]), 92.1%; in assay [1] (setting [7]), 110%; in assay [3] it was 153% (inactive). In addition, the GFP response relative to DMSO was 223% (active) in assay [2], 186% in assay [2] (setting [8]) and 203% in assay [2] (setting [9]). Besides, the GFP response, % of DMSO in assay [4] was 134% (inactive); in assay [5], 138% (inactive); in assay [5] (setting [6]), 139%; in assay [5] (setting [7]), 110%.
On to `CC(NCCS(=O)(=O)c1ccc(Cl)cc1)c1cccc(Cl)c1` (centres undefined), for which the GFP response vs DMSO in assay [1] is 95.1% (inactive); in assay [1] (setting [6]), 96.4%; in assay [1] (setting [7]), 94%; in assay [3], 106% (inactive). Further, the GFP response relative to DMSO in assay [2] was 97.7% (inactive); in assay [2] (setting [8]), 96%; in assay [2] (setting [9]) it was 99.5%. The GFP response, % of DMSO in assay [4] was 98.2% (inactive); in assay [5] it was 97.2% (inactive); in assay [5] (setting [6]), 97.6%; in assay [5] (setting [7]), 98.2%.
Consider `Cc1ccc(NC(=O)CCCSc2nc3ccccc3[nH]2)cc1`, for which the GFP response vs DMSO was 99.6% (inactive) in assay [1], 99.1% in assay [1] (setting [6]), 100% in assay [1] (setting [7]) and 98.8% (inactive) in assay [3]. In addition, the GFP response relative to DMSO was 96.1% (inactive) in assay [2], 98.2% in assay [2] (setting [8]) and 98.2% in assay [2] (setting [9]). The GFP response, % of DMSO in assay [4] was 106% (inactive); in assay [5] it was 113% (inactive); in assay [5] (setting [6]) it was 111%; in assay [5] (setting [7]), 114%.
Consider `Cc1ccc(NS(=O)(=O)c2ccc(CCC(=O)N3CCOCC3)cc2)cc1`, for which the GFP response vs DMSO in assay [1] was 94.6% (inactive); in assay [1] (setting [6]), 94.6%; in assay [1] (setting [7]), 94.9%; in assay [3] it was 96.2% (inactive). For the same compound, the figures for the GFP response relative to DMSO in assay [2], in assay [2] (setting [8]) and in assay [2] (setting [9]) were 95.4% (inactive), 96% and 95.1%, respectively. Further, the GFP response, % of DMSO in assay [4] was 102% (inactive); in assay [5], 101% (inactive); in assay [5] (setting [6]), 103%; in assay [5] (setting [7]) it was 101%.
